The results in this text go back to PMC7226286 (Cancer Science, 2020).

The assay concerns STAT3 and RAF/MEK/ERK pathways in SAS xenograft tumors. The assay can be described thus: Western blot of SAS xenograft tumor lysates. The assay is classed as in vivo, mice. The note with it: day 12, 6 hours after final administration. Summed up:
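Male BALB/c nude mice (6 weeks old) bearing subcutaneous SAS oral tumours; test compound (50 or 60 mg/kg), a kinase inhibitor (10 mg/kg), the combination or vehicle given orally, 5 days on/2 off from day 1 (palpable tumours). Day 12: tumours (n = 3) excised 6 h after last dose, snap-frozen, lysed; immunoblot for pY705-STAT3, STAT3, pT202/Y204-ERK1/2, ERK1/2, survivin, β-actin.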
(In general: In western blotting, separated proteins are transferred to a membrane and probed.)

Consider `CNC(=O)c1cc(Oc2ccc(NC(=O)Nc3ccc(Cl)c(C(F)(F)F)c3)cc2)ccn1` [Sorafenib], for which the “phospho‐ERK in tumor tissues” value is recorded as “clearly reduced”, the “phospho‐STAT3 in tumor tissues” value is listed as “clearly reduced” and the “survivin in tumor tissues” value was “moderately suppressed”.
